From PubChem BioAssay
Activity calls are given as the source filed them.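 Rule for the calls, unless noted: active = viability at or below 10% of carrier control in both of two separate runs; inconclusive = viability at or below 10% in only one of the two runs; inactive = the rest.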

Assays:
[1] = reduced viability of SK-BR-3 breast cancer cells – cell-based, 24 h, human, pilot screen (AID 572); conditions: SK-BR-3 viability, CellTiter-Glo luminescence, at 10 µM, stronger effect = lower value;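 note: compound exposure lasted between 18 and 24 h rather than exactly 24 h; 100% = carrier-treated control wells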
[2] = HUVEC growth inhibition – cell-based, human, primary screen (AID 575;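 active = viability at or below 30% in both replicate assays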;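 note: 100% = median of untreated cell wells with 0.1% DMSO on each plate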); conditions: HUVEC proliferation, CellTiter-Glo luminescence, 72 h; at 10 µM; stronger effect = lower value
How it was run: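 System – primary HUVEC, no more than 12 passages · Medium – Low-serum (2% FBS) EBM, supplemented · Times – 72 h exposure, 37 °C, 5% CO2, 30 min RT equilibration · Measured by – luminescent ATP assay · Read-out – % viability relative to median vehicle-well signal on each plate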

[3] = H69AR cell proliferation blockers – human, duplicate replicates, primary screen (AID 580;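 active = viability at or under a set limit in both replicates, limit being median viability minus 3 SD, cut at about 48% in these data, passing the limit was not always enough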;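 note: 100% = mean luminescence of untreated wells and 0% = no signal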); conditions: H69AR lung tumor cells viability, ATP luminescence, 72 h; at 10 µM; stronger effect = lower value
[4] = MRP1 drug-resistance reversers in H69AR cells – cell-based, doxorubicin co-treatment, pilot screen (AID 601;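 active = viability loss from added drug above about 55%, and viability with drug at most 40%, in both replicates, limit read from the data, passing the limit was not always enough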); conditions: CellTiter-Glo, 72 h, at 10 µM; for differential viability (reversal): stronger effect = higher value
[5] = yeast transport mutant growth inhibition pilot in 384-well plates, post-Golgi transport modulator project (AID 636; in the data active = inhibition above about 31%); conditions: absorbance 615 nm, about 18 h, stronger effect = higher value
[6] = growth suppression of yeast trafficking mutant, preliminary HTS, modulators of trafficking downstream of Golgi apparatus project, 1536-format plate, OD 615 nm (AID 637; in the data active = inhibition above about 30%); conditions: yeast transport mutant growth, absorbance 615 nm, 18 h; stronger effect = higher value
[7] = H69AR cells + 2 uM doxorubicin, measured here: viability with 2 uM doxorubicin, stronger effect = lower value
[8] = H69AR cells, compound alone cytotoxicity

Compound	viability [1]	viability [2]	viability [3]	differential viability (reversal) ([4]; H69AR cells + 2 uM doxorubicin)	viability [4, 7]	viability [4, 8]	inhibition [5]	inhibition [6]
Fc1ccccc1Cn1nnc2c(-n3ccnc3)ncnc21	115% (inactive)	99.9% (inactive)	92.3% (inactive)	15.2% (inactive)	77.1%	92.3%	-3.01% (inactive)	-3.71% (inactive)
O=C(NS(=O)(=O)c1ccc(NC(=O)C2CCCO2)cc1)c1ccccc1 (configuration not stated)	79% (inactive)	103% (inactive)	92.8% (inactive)	4.17% (inactive)	88.7%	92.8%	-6.35% (inactive)	-0.55% (inactive)
Cc1cc(Br)c(S(=O)(=O)n2nnc3ccccc32)cc1C	107% (inactive)	101% (inactive)	81.8% (inactive)	-4.02% (inactive)	85.8%	81.8%	-8.22% (inactive)	5.09% (inactive)
CCOc1nc(OCC)nc(N2CCC(C)CC2)n1	91% (inactive)	108% (inactive)	84.9% (inactive)	-10.5% (inactive)	95.4%	84.9%	-5% (inactive)	31.4% (active)
CCOC(=O)N1CCN(C(=O)c2cn(CC)c3cc(N4CCN(C)CC4)c(F)cc3c2=O)CC1	100% (inactive)	101% (inactive)	104% (inactive)	1.33% (inactive)	103%	104%	-7.26% (inactive)	7.74% (inactive)
O=C(CSc1nnc(-c2ccccn2)n1Cc1ccccc1)N1CCCC1	109% (inactive)	104% (inactive)	98.8% (inactive)	10.9% (inactive)	87.9%	98.8%	-8.67% (inactive)	-6% (inactive)
Cc1ccc(NC2=NCC(=O)N2c2ccc3c(c2)OCCO3)c(C)c1	84% (inactive)	95.7% (inactive)	99.4% (inactive)	0.67% (inactive)	98.7%	99.4%	-6.16% (inactive)	-2.9% (inactive)
CC(=O)OCC[N+](C)(C)C	102% (inactive)	96.7% (inactive)	92.5% (inactive)	-8.23% (inactive)	101%	92.5%	1.95% (inactive)	-2.5% (inactive)
Cc1ccc(-c2nnc3c4ccccc4c(C)nn23)cc1NC(=O)c1ccco1	81.5% (inactive)	98.2% (inactive)	91.8% (inactive)	-3.85% (inactive)	95.7%	91.8%	-5.27% (inactive)	6.51% (inactive)
Cc1cc(C)cc(OCC(=O)NC2=NCCS2)c1	100% (inactive)	87.5% (inactive)	96.1% (inactive)	2.82% (inactive)	93.3%	96.1%	0.39% (inactive)	1.48% (inactive)
COc1ccccc1-c1nc2n(n1)C(c1ccc(Cl)cc1)C(C(N)=O)=C(C)N2 (configuration not stated)	126% (inactive)	89.8% (inactive)	83.5% (inactive)	-4.36% (inactive)	87.9%	83.5%	-0.91% (inactive)	-3.61% (inactive)
CCCCOc1ccc(C2C3CN(C(=O)OCC)CC=C3C(C#N)=C(N)C2(C#N)C#N)cc1OC (configuration not stated)	62% (inactive)	51.2% (inactive)	60.5% (inactive)	5.07% (inactive)	55.4%	60.5%	-5.27% (inactive)	2.13% (inactive)
O=C(Nc1ccccc1C(=O)NCCCn1ccnc1)c1ccccc1	81% (inactive)	94.4% (inactive)	96.8% (inactive)	9.21% (inactive)	87.6%	96.8%	-6.62% (inactive)	-8% (inactive)
Cc1ccc(O)c(-c2cc(C(=O)Nc3ccc(S(=O)(=O)N4CC(C)OC(C)C4)cc3)[nH]n2)c1 (configuration not stated)	92% (inactive)	56.7% (inactive)	34.8% (active)	-8.67% (inactive)	43.5%	34.8%	-11.1% (inactive)	-1.59% (inactive)
O=C(CSc1nnc(COc2ccc(Cl)cc2)o1)OC1CCCCC1	106% (inactive)	95.5% (inactive)	102% (inactive)	6.06% (inactive)	95.9%	102%	4.66% (inactive)	-3.87% (inactive)
CCOc1ccccc1-c1nc(-c2ccc(C)nc2OC)no1	123% (inactive)	95.9% (inactive)	81.9% (inactive)	-0.315% (inactive)	82.2%	81.9%	-0.78% (inactive)	5.74% (inactive)
CSc1nnc(-c2ccccc2)n1C	121% (inactive)	102% (inactive)	102% (inactive)	6.17% (inactive)	95.5%	102%	-8.36% (inactive)	-0.55% (inactive)
N#CCC(=O)N1CCn2c1nc1ccccc12	99% (inactive)	95% (inactive)	87.7% (inactive)	-0.78% (inactive)	88.5%	87.7%	0.13% (inactive)	0.33% (inactive)
Cc1nc(NC(=O)c2ccccc2)sc1-c1csc(NCc2ccco2)n1	82% (inactive)	89% (inactive)	20.2% (active)	-42.5% (inactive)	62.7%	20.2%	34.6% (active)	9.27% (inactive)
Cc1ccc2nc(-c3ccc4c(c3)OCCO4)cc(C(=O)O)c2c1	89% (inactive)	104% (inactive)	101% (inactive)	5.86% (inactive)	95%	101%	-4.73% (inactive)	-6% (inactive)
O=C(Nc1cccc(OCC(=O)N2CCOCC2)c1)C1CCCCC1	109% (inactive)	90% (inactive)	112% (inactive)	-0.43% (inactive)	112%	112%	-4.66% (inactive)	0% (inactive)
Cc1cccc2c(=O)oc(-c3ccc4c(c3)C(=O)N(CC3CCCO3)C4=O)nc12 (configuration not stated)	95% (inactive)	101% (inactive)	98.7% (inactive)	5.85% (inactive)	92.8%	98.7%	-4.25% (inactive)	6.77% (inactive)
CC(=O)NC(C)C(=O)OCc1ccc(Cl)cc1Cl (configuration not stated)	66% (inactive)	99.5% (inactive)	103% (inactive)	7.35% (inactive)	95.2%	103%	-4.79% (inactive)	-1.27% (inactive)
COc1ccc(-c2oc3ncn(CCN4CCOCC4)c(=N)c3c2-c2ccc(OC)cc2)cc1	82% (inactive)	88.9% (inactive)	24% (active)	2.45% (inactive)	21.5%	24%	-4.73% (inactive)	-2.55% (inactive)
